Assay results taken from ChEMBL document CHEMBL1137781, “Synthesis and preclinical evaluation of novel PET probes for P-glycoprotein function and expression” (J Med Chem, 2009).

Tests used:
Striatum [1] = test: Biodistribution in Wistar rat striatum at 40+/-4 MBq, iv after 80 mins; assay type: ADME, organism-based; details: in vivo
[2] = Biodistribution in 50 mg/kg cyclosporin A pretreated Wistar rat bulbus olfactorius at 27+/-2 MBq, iv after 80 mins; assay type: ADME, organism-based, Olfactory bulb; set-up: dose 50 mg/kg, route intravenous; details: in vivo
Procedure, shortened: (§1)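 Male Wistar rats pretreated via tail vein with saline or cyclosporin A (50 mg/kg, commercial solution), then given the [11C] tracer via penile vein. After microPET scanning the anesthetized rats were killed. Tissues were excised and weighed, and blood was centrifuged into plasma and cells. γ counting with decay correction. Results as SUV (tissue MBq/g × body weight/injected dose).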

Muscle tissue = test: Biodistribution in Wistar rat muscle at 40+/-4 MBq, iv after 80 mins; assay type: ADME, organism-based; details: in vivo
Procedure, shortened: (§2)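 Male Wistar rats (12 h light/dark, chow ad libitum) were fitted with a femoral arterial cannula under isoflurane. They were pretreated via tail vein with saline, cyclosporin A (50 mg/kg), or nonradioactive tracer compound (15 mg/kg; 10 mg/mL in saline with 35% ethanol). The 11C tracer was then given via penile vein, followed by 76 min microPET. Animals were then terminated; excised tissues were weighed and gamma-counted with decay correction. Values are SUVs (tissue MBq/g × body weight g / injected MBq).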

Heart [3] = test: Biodistribution in 50 mg/kg cyclosporin A pretreated Wistar rat heart at 27+/-2 MBq, iv after 80 mins; assay type: ADME, organism-based; set-up: dose 50 mg/kg, route intravenous; details: in vivo
Plasma [4] = test: Biodistribution in Wistar rat plasma at 40+/-4 MBq, iv after 80 mins; assay type: ADME, organism-based; details: in vivo
Pons = test: Biodistribution in Wistar rat pons at 40+/-4 MBq, iv after 80 mins; assay type: ADME, organism-based; details: in vivo
Striatum [5] = test: Biodistribution in 50 mg/kg cyclosporin A pretreated Wistar rat striatum at 27+/-2 MBq, iv after 80 mins; assay type: ADME, organism-based; set-up: dose 50 mg/kg, route intravenous; details: in vivo
Kidney = test: Biodistribution in 50 mg/kg cyclosporin A pretreated Wistar rat kidney at 27+/-2 MBq, iv after 80 mins; assay type: ADME, organism-based; set-up: dose 50 mg/kg, route intravenous; details: in vivo
[6] = Biodistribution in 50 mg/kg cyclosporin A pretreated Wistar rat medulla at 27+/-2 MBq, iv after 80 mins; assay type: ADME, organism-based, Medulla of organ; set-up: dose 50 mg/kg, route intravenous; details: in vivo
Plasma [7] = test: Biodistribution in Wistar rat plasma at 40+/-4 MBq, iv after 60 mins; assay type: ADME, organism-based; details: in vivo, 1 h
Bone [8] = test: Biodistribution in 50 mg/kg cyclosporin A pretreated Wistar rat bone at 27+/-2 MBq, iv after 80 mins; assay type: ADME, organism-based, Bone element; set-up: dose 50 mg/kg, route intravenous; details: in vivo; procedure, shortened: as §1
Colon [9] = test: Biodistribution in 50 mg/kg cyclosporin A pretreated Wistar rat colon at 27+/-2 MBq, iv after 80 mins; assay type: ADME, organism-based; set-up: dose 50 mg/kg, route intravenous; details: in vivo; procedure, shortened: as §1
Ileum [10] = test: Biodistribution in Wistar rat ileum at 40+/-4 MBq, iv after 80 mins; assay type: ADME, organism-based; details: in vivo; procedure, shortened: as §2
Heart [11] = test: Biodistribution in Wistar rat heart at 40+/-4 MBq, iv after 80 mins; assay type: ADME, organism-based; details: in vivo; procedure, shortened: as §2
Pancreas [12] = test: Biodistribution in Wistar rat pancreas at 40+/-4 MBq, iv after 80 mins; assay type: ADME, organism-based; details: in vivo; procedure, shortened: as §2
[13] = Biodistribution in 50 mg/kg cyclosporin A pretreated Wistar rat amygdala at 27+/-2 MBq, iv after 80 mins; assay type: ADME, organism-based; set-up: dose 50 mg/kg, route intravenous; details: in vivo; procedure, shortened: as §1
Ileum [14] = test: Biodistribution in 50 mg/kg cyclosporin A pretreated Wistar rat ileum at 27+/-2 MBq, iv after 80 mins; assay type: ADME, organism-based; set-up: dose 50 mg/kg, route intravenous; details: in vivo
[15] = Biodistribution in 50 mg/kg cyclosporin A pretreated Wistar rat trachea at 27+/-2 MBq, iv after 80 mins; assay type: ADME, organism-based; set-up: dose 50 mg/kg, route intravenous; details: in vivo
Colon [16] = test: Biodistribution in Wistar rat colon at 40+/-4 MBq, iv after 80 mins; assay type: ADME, organism-based; details: in vivo; procedure, shortened: as §2
Bone [17] = test: Biodistribution in Wistar rat bone at 40+/-4 MBq, iv after 80 mins; assay type: ADME, organism-based, Bone element; details: in vivo
[18] = Biodistribution in 50 mg/kg cyclosporin A pretreated Wistar rat parietal/temporal/occipital cortex at 27+/-2 MBq, iv after 80 mins; assay type: ADME, organism-based; set-up: dose 50 mg/kg, route intravenous; details: in vivo
Pancreas [19] = test: Biodistribution in 50 mg/kg cyclosporin A pretreated Wistar rat pancreas at 27+/-2 MBq, iv after 80 mins; assay type: ADME, organism-based; set-up: dose 50 mg/kg, route intravenous; details: in vivo
Spleen = test: Biodistribution in 50 mg/kg cyclosporin A pretreated Wistar rat spleen at 27+/-2 MBq, iv after 80 mins; assay type: ADME, organism-based; set-up: dose 50 mg/kg, route intravenous; details: in vivo
[20] = Biodistribution in Wistar rat amygdala at 40+/-4 MBq, iv after 80 mins; assay type: ADME, organism-based; details: in vivo
Lung [21] = test: Biodistribution in Wistar rat lung at 40+/-4 MBq, iv after 80 mins; assay type: ADME, organism-based; details: in vivo; procedure, shortened: as §2
[22] = Biodistribution in Wistar rat entorhinal cortex at 40+/-4 MBq, iv after 80 mins; assay type: ADME, organism-based; details: in vivo; procedure, shortened: as §2
Lung [23] = test: Biodistribution in 50 mg/kg cyclosporin A pretreated Wistar rat lung at 27+/-2 MBq, iv after 80 mins; assay type: ADME, organism-based; set-up: dose 50 mg/kg, route intravenous; details: in vivo
[24] = Biodistribution in 50 mg/kg cyclosporin A pretreated Wistar rat entorhinal cortex at 27+/-2 MBq, iv after 80 mins; assay type: ADME, organism-based; set-up: dose 50 mg/kg, route intravenous; details: in vivo; procedure, shortened: as §1

- SUV (Striatum [1]): 0.31
- SUV [2]: 0.84
- SUV (Muscle tissue): 0.37
- SUV (Heart [3]): 0.34
- SUV (Plasma [4]): 0.29
- SUV (Pons): 0.48
- SUV (Striatum [5]): 0.87
- SUV (Kidney): 1.47
- SUV [6]: 1.14
- SUV (Plasma [7]): 0.34
- SUV (Bone [8]): 0.26
- SUV (Colon [9]): 1.81
- SUV (Ileum [10]): 1.27
- SUV (Heart [11]): 0.37
- SUV (Pancreas [12]): 3.16
- SUV [13]: 1.07
- SUV (Ileum [14]): 1.1
- SUV [15]: 0.74
- SUV (Colon [16]): 1.37
- SUV (Bone [17]): 0.28
- SUV [18]: 1.04
- SUV (Pancreas [19]): 2.91
- SUV (Spleen): 1.73
- SUV [20]: 0.37
- SUV (Lung [21]): 1.19
- SUV [22]: 0.35
- SUV (Lung [23]): 0.98
- SUV [24]: 1.23
SMILES: COc1cc2c(cc1OC)CN(CCCC1CCCc3c(O[11CH3])cccc31)CC2 (stereo not drawn)
